Converted amounts (≈) assume the structure as drawn.
Columns and labels:
[1] = Cytotoxicity against Feline coronavirus infected cat CRFK cells by trypan blue exclusion method; assay type: cell-based, Felis catus; conditions: crfk
Method in brief: (§1)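 Uninfected confluent cultures were run in parallel with the infected cultures. Medium was replaced by 1 ml maintenance medium with serial compound concentrations; cell controls received no compound. Cultures were incubated at 37 °C. After 2 and 7 days, compound was withdrawn and viability was determined by trypan blue exclusion.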

Punta Toro virus = experiment: Antiviral activity against Punta Toro virus infected in african green monkey Vero cells assessed as protection from virus-induced cytopathogenicity by MTT assay; assay type: functional, organism-based
MDCK [2] = experiment: Cytotoxicity against Influenza A virus subtype H3N2 infected MDCK cells by trypan blue exclusion method; assay type: cell-based, Canis lupus familiaris; conditions: dog
MDCK [3] = experiment: Cytotoxicity against Influenza A virus subtype H1N1 infected MDCK cells by trypan blue exclusion method; assay type: cell-based, Canis lupus familiaris; conditions: dog
[4] = system: Respiratory syncytial virus; experiment: Antiviral activity against Respiratory syncytial virus infected in human HeLa cells assessed as protection from virus-induced cytopathogenicity after 4 days by MTT assay; assay type: functional, organism-based; conditions: 96 h
Vero [5] = experiment: Cytotoxicity against PIV 3 infected african green monkey Vero cells by trypan blue exclusion method; assay type: cell-based; conditions: chlorocebus sabaeus, vero; method in brief: as §1
Human alphaherpesvirus 2 = experiment: Antiviral activity against Herpes simplex virus 2 G infected in HEL cells assessed as protection from virus-induced cytopathogenicity after 2 to 3 days by MTT assay; assay type: functional, organism-based; conditions: Human alphaherpesvirus 2, strain G
[6] = system: Human immunodeficiency virus 2; experiment: Antiviral activity against HIV2 ROD infected in human MT4 cells assessed as protection from virus-induced cytopathogenicity after 5 days by MTT assay; assay type: functional, organism-based; conditions: Human immunodeficiency virus 2, ISOLATE ROD, MT4, 120 h
Method in brief: (§2)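 MT-4 cells at 3 × 10^4 per well were infected with HIV (IIIB or ROD) at 50% cell culture infective doses. Graded compound concentrations were added immediately after infection. Plates were incubated for 5 days at 37 °C and viable cells were counted by MTT.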

[7] = Cytotoxicity against HIV1 3B-infected human MT4 cells by MTT assay; assay type: cell-based; conditions: MT4 cells infected with HIV-1 3B
Method in brief: (§3)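 MT-4 cells (3 × 10^4 per well) were cultured in microdilution trays with various concentrations of compound, then incubated 5 days at 37 °C, and viable cell number was read by MTT.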

Felid alphaherpesvirus 1 = experiment: Antiviral activity against Feline herpesvirus infected in cat CRFK cells assessed as protection from virus-induced cytopathogenicity by MTT assay; assay type: functional, organism-based; conditions: Felid alphaherpesvirus 1, CRFK
Human respirovirus 3 = experiment: Antiviral activity against PIV 3 infected in african green monkey Vero cells assessed as protection from virus-induced cytopathogenicity after 6 to 7 days by MTT assay; assay type: functional, organism-based; conditions: Human respirovirus 3, Vero
Influenza A virus [8] = experiment: Antiviral activity against Influenza A virus H1N1 infected in MDCK cells assessed as protection from virus-induced cytopathogenicity after 6 to 7 days by MTT assay; assay type: functional, organism-based
[9] = system: Vesicular stomatitis virus; experiment: Antiviral activity against VSV infected in human HeLa cells assessed as protection from virus-induced cytopathogenicity after 1 to 2 days by MTT assay; assay type: functional, organism-based
MDCK [10] = experiment: Cytotoxicity against Influenza B virus infected MDCK cells by trypan blue exclusion method; assay type: cell-based, Canis lupus familiaris; conditions: dog
[11] = system: Vesicular stomatitis virus; experiment: Antiviral activity against VSV infected in HEL cells assessed as protection from virus-induced cytopathogenicity after 1 to 2 days by MTT assay; assay type: functional, organism-based
Vero [12] = experiment: Cytotoxicity against Punta Toro virus infected african green monkey Vero cells by trypan blue exclusion method; assay type: cell-based; conditions: chlorocebus sabaeus, vero; method in brief: as §1
HEL [13] = experiment: Cytotoxicity against VSV infected HEL cells by trypan blue exclusion method; assay type: cell-based; conditions: human, hel; method in brief: as §1
Influenza B virus = experiment: Antiviral activity against Influenza B virus infected in MDCK cells assessed as protection from virus-induced cytopathogenicity after 6 to 7 days by MTT assay; assay type: functional, organism-based
Human alphaherpesvirus 1 [14] = experiment: Antiviral activity against Herpes simplex virus 1 KOS infected in HEL cells assessed as protection from virus-induced cytopathogenicity after 2 to 3 days by MTT assay; assay type: functional, organism-based; conditions: Human alphaherpesvirus 1, KOS
Vero [15] = experiment: Cytotoxicity against Human coxsackievirus B4 infected african green monkey Vero cells by trypan blue exclusion method; assay type: cell-based; conditions: chlorocebus sabaeus, vero; method in brief: as §1
[16] = Cytotoxicity against HIV2 ROD infected human MT4 cells by MTT assay; assay type: cell-based; conditions: MT4 cells infected with HIV-2 ROD; method in brief: as §3
Influenza A virus [17] = experiment: Antiviral activity against Influenza A virus H3N2 infected in MDCK cells assessed as protection from virus-induced cytopathogenicity after 6 to 7 days by MTT assay; assay type: functional, organism-based
[18] = Selectivity index, ratio of CC50 for HIV2 ROD infected human MT4 cells to IC50 for […] ROD; assay type: functional
[19] = system: Mammalian orthoreovirus 1; experiment: Antiviral activity against Reovirus 1 infected in african green monkey Vero cells assessed as protection from virus-induced cytopathogenicity after 6 to 7 days by MTT assay; assay type: functional, organism-based; conditions: Mammalian orthoreovirus 1, Vero
Feline coronavirus = experiment: Antiviral activity against Feline coronavirus infected in cat CRFK cells assessed as protection from virus-induced cytopathogenicity by MTT assay; assay type: functional, organism-based; conditions: Alphacoronavirus 1, CRFK
Coxsackievirus B4 [20] = experiment: Antiviral activity against Human coxsackievirus B4 infected in african green monkey Vero cells assessed as protection from virus-induced cytopathogenicity after 2 days by MTT assay; assay type: functional, organism-based; conditions: Enterovirus B, 48 h
[21] = system: Human immunodeficiency virus 1; experiment: Antiviral activity against HIV1 3B-infected in human MT4 cells assessed as protection from virus-induced cytopathogenicity after 5 days by MTT assay; assay type: functional, organism-based; conditions: Human immunodeficiency virus 1, 3B, MT4, 120 h; method in brief: as §2
HEL [22] = experiment: Cytotoxicity against Herpes simplex virus 2 G infected HEL cells by trypan blue exclusion method; assay type: cell-based; conditions: human, hel; method in brief: as §1
Sindbis virus = experiment: Antiviral activity against Sindbis virus infected in african green monkey Vero cells assessed as protection from virus-induced cytopathogenicity after 2 to 3 days by MTT assay; assay type: functional, organism-based
Vero [23] = experiment: Cytotoxicity against Sindbis virus infected african green monkey Vero cells by trypan blue exclusion method; assay type: cell-based; conditions: chlorocebus sabaeus, vero; method in brief: as §1
HeLa [24] = experiment: Cytotoxicity against Respiratory syncytial virus infected human HeLa cells by trypan blue exclusion method; assay type: cell-based; conditions: hela; method in brief: as §1
HEL [25] = experiment: Cytotoxicity against Vaccinia virus infected HEL cells by trypan blue exclusion method; assay type: cell-based; conditions: human, hel; method in brief: as §1
HeLa [26] = experiment: Cytotoxicity against VSV infected human HeLa cells by trypan blue exclusion method; assay type: cell-based; conditions: hela; method in brief: as §1
[27] = Cytotoxicity against Feline herpesvirus infected cat CRFK cells by trypan blue exclusion method; assay type: cell-based, Felis catus; conditions: crfk; method in brief: as §1
HEL [28] = experiment: Cytotoxicity against acyclovir-sensitive Herpes simplex virus 1 KOS infected HEL cells by trypan blue exclusion method; assay type: cell-based; conditions: human; method in brief: as §1
Vero [29] = experiment: Cytotoxicity against Reovirus 1 infected african green monkey Vero cells by trypan blue exclusion method; assay type: cell-based; conditions: chlorocebus sabaeus, vero; method in brief: as §1
Coxsackievirus B4 [30] = experiment: Antiviral activity against Human coxsackievirus B4 infected in human HeLa cells assessed as protection from virus-induced cytopathogenicity after 2 days by MTT assay; assay type: functional, organism-based; conditions: Enterovirus B, 48 h
HEL [31] = experiment: Cytotoxicity against Herpes simplex virus 1 KOS infected HEL cells by trypan blue exclusion method; assay type: cell-based; conditions: human, hel; method in brief: as §1
HeLa [32] = experiment: Cytotoxicity against Human coxsackievirus B4 infected human HeLa cells by trypan blue exclusion method; assay type: cell-based; conditions: hela; method in brief: as §1
Human alphaherpesvirus 1 [33] = experiment: Antiviral activity against acyclovir-sensitive Herpes simplex virus 1 KOS infected in HEL cells assessed as protection from virus-induced cytopathogenicity after 2 to 3 days by MTT assay; assay type: functional, organism-based; conditions: Human alphaherpesvirus 1, KOS
Proteus mirabilis = experiment: Antibacterial activity against Proteus mirabilis after 24 hrs by broth microdilution method; assay type: functional; conditions: Proteus mirabilis, 24 h; read-out: MIC
Method in brief: (§4)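 Clinical isolates. Each dilution received 100 μl of 0.5 McFarland fresh culture. Solvent (DMSO), growth and standard controls were included. Tubes were incubated at 37 °C for 24 h. MIC is the highest dilution showing no turbidity. Tests were run in triplicate, with at least two repetitions.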

Streptococcus viridans = experiment: Antibacterial activity against Streptococcus viridans after 24 hrs by broth microdilution method; assay type: functional; conditions: Streptococcus viridans, 24 h; read-out: MIC; method in brief: as §4

Compound | CC50 [1] [nM] | EC50 (Punta Toro virus) [nM] | CC50 (MDCK [2]) [nM] | CC50 (MDCK [3]) [nM] | EC50 [4] [nM] | CC50 (Vero [5]) [nM] | EC50 (Human alphaherpesvirus 2) [nM] | EC50 (Felid alphaherpesvirus 1) [nM] | EC50 (Human respirovirus 3) [nM] | EC50 (Influenza A virus [8]) [nM] | EC50 [9] [nM] | CC50 (MDCK [10]) [nM] | CC50 (Vero [12]) [nM] | CC50 (HEL [13]) [nM] | EC50 (Influenza B virus) [nM] | EC50 (Human alphaherpesvirus 1 [14]) [nM] | CC50 (Vero [15]) [nM] | EC50 (Influenza A virus [17]) [nM] | EC50 [19] [nM] | EC50 (Feline coronavirus) [nM] | other results
COc1cc(/C=C/C(=O)CC(=O)/C=C/c2ccc(OCCOC(=O)CCC(NC(=O)c3ccc(NCc4cnc5nc(N)[nH]c(=O)c5n4)cc3)C(=O)O)c(OC)c2)ccc1O (stereo unspecified) | > 119 | > 119 | > 119 | > 119 | > 119 | > 119 | > 119 | 105 | > 119 | > 119 | > 119 | > 119 | > 119 | > 119 | > 119 | > 119 | > 119 | > 119 | > 119 | 78 | IC50 [6]: 69 nM; CC50 [7]: > 63 nM; EC50 [11]: > 119 nM; CC50 [16]: > 69 nM; Ratio CC50/IC50 [18]: <1; EC50 (Coxsackievirus B4 [20]): > 119 nM; IC50 [21]: 63 nM; CC50 (HEL [22]): > 119 nM; EC50 (Sindbis virus): > 119 nM; CC50 (Vero [23]): > 119 nM; CC50 (HeLa [24]): > 119 nM; CC50 (HEL [25]): > 119 nM; CC50 (HeLa [26]): > 119 nM; CC50 [27]: > 119 nM; CC50 (HEL [28]): > 119 nM; CC50 (Vero [29]): > 119 nM; EC50 (Coxsackievirus B4 [30]): > 119 nM; CC50 (HEL [31]): > 119 nM; CC50 (HeLa [32]): > 119 nM; EC50 (Human alphaherpesvirus 1 [33]): > 119 nM
COc1cc(/C=C/C(=O)CC(=O)/C=C/c2ccc(O)c(OC)c2)ccc1O [CURCUMIN] | > 271 | > 10 | > 92 | > 92 | > 10 | 54 | 10 | > 271 | > 10 | > 271 | > 10 | > 92 | 54 | > 2 | > 271 | > 10 | 54 | > 271 | > 10 | > 271 | MIC (Proteus mirabilis): 1.23 µM (≈ 0.453 µg/mL); MIC (Streptococcus viridans): 2.47 µM (≈ 0.91 µg/mL); EC50 (Coxsackievirus B4 [20]): > 10 nM; CC50 (HEL [22]): > 2 nM; EC50 (Sindbis virus): > 10 nM; CC50 (Vero [23]): 54 nM; CC50 (HeLa [24]): ≥ 10 nM; CC50 (HEL [25]): > 2 nM; CC50 (HeLa [26]): ≥ 10 nM; CC50 [27]: > 271 nM; CC50 (HEL [28]): > 2 nM; CC50 (Vero [29]): 54 nM; EC50 (Coxsackievirus B4 [30]): > 10 nM; CC50 (HEL [31]): ≥ 10 nM; CC50 (HeLa [32]): ≥ 10 nM; EC50 (Human alphaherpesvirus 1 [33]): 10 nM

— ChEMBL document CHEMBL1154855 (Eur J Med Chem, 2010)
